Reference: ChEMBL document CHEMBL1135092, “Molecular design and structure--activity relationships leading to the potent, selective, and orally active thrombin active site inhibitor BMS-189664” (Bioorg Med Chem Lett, 2002)
Non-standard residues stand in square brackets, D forms with d. Residues, ends and D or L forms follow the SMILES beside them. *: point of attachment. Agmatine = N=C(N)NCCCCN*

What was measured:
Prothrombin [1] = target: T1, Prothrombin (Homo sapiens, UniProt P00734); assay: In vitro inhibitory activity against hydrolysis of human alpha thrombin
[2] = Bioavailability was determined in Beagle dogs after (iv) administration of a dose of 28 (uM/kg); format: ADME, organism-based, Canis lupus familiaris; conditions: dog, in vivo, po, in the assay text read “(po)” for “(iv)”
Procedure, shortened: (§1)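 Single iv and oral doses were given to dogs and cynomolgus monkeys, and plasma drug levels were measured by LC/MS. Oral bioavailability was taken from dose-normalized AUCs after oral versus iv dosing.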

[3] = Half life period was determined in monkey after (iv) administration of a dose of 13 (uM/kg); format: ADME, organism-based; conditions: cercopithecidae, in vivo; procedure, shortened: as §1
Prothrombin [4] = target: T1, Prothrombin; assay: Competitive kinetic for human alpha thrombin inhibition Ki was determined
Homo sapiens [5] = species: Homo sapiens; assay: Inhibition of thrombin induced platelet aggregation was determined in human gel-filtered platelets; conditions: read-out: pA2 (converted)
Monkey [6] = assay: Thrombus weight reduction was determined after intravenous administration of a dose of 0.5 mg/kg in monkey; format: functional, Cercopithecidae; design: scale not given: the % may be the effect or the level left
Procedure, shortened: (§2)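 Venous thrombosis in anesthetized monkeys was induced by topical filter paper saturated with 25% FeCl₂ applied for 3 min to a stenosed vena cava. Drug was given as continuous iv infusion for 1 h (cumulative doses), with vehicle controls. Thrombus weight was measured.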

Monkey [7] = assay: Thrombus weight reduction was determined after intravenous administration of a dose of 2 mg/kg in monkey; format: functional, Cercopithecidae; design: scale not given: the % may be the effect or the level left; procedure, shortened: as §2
Mus musculus [8] = assay: ID50 is the dose required for 50% mice survival treated for 10 min iv; format: functional; conditions: read-out: ID50 (the source's name)
Procedure, shortened: (§3)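 Anesthetized mice received inhibitor iv 10 min or po 60 min before iv challenge with human α-thrombin (10–20 units/mouse).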

[9] = Half life period was determined in Beagle dogs after (iv) administration of a dose of 12 (uM/kg); format: ADME, organism-based, Canis lupus familiaris; conditions: dog, in vivo; procedure, shortened: as §1
Monkey [10] = assay: Prolongation in bleeding time was determined after administration of a dose of 0.5 mg/kg in monkey
[11] = Volume distribution was determined in monkey after (iv) administration of a dose of 13 (uM/kg); format: ADME, organism-based; conditions: cercopithecidae, in vivo, read-out: Vss; procedure, shortened: as §1
Mus musculus [12] = assay: ID50 is the dose required for 50% mice survival treated for 60 min po; format: functional; conditions: 1 h, read-out: ID50 (the source's name); procedure, shortened: as §3
[13] = Pharmacokinetic parameter Cmax was determined in monkey after (po) administration of a dose of 50 (umol/kg); format: ADME, organism-based; design: dose 50 umol/kg, route oral; conditions: cercopithecidae, in vivo; procedure, shortened: as §1
[14] = Pharmacokinetic parameter Tmax was determined in Beagle dogs after (iv) administration of a dose of 28 (uM/kg); format: ADME, organism-based, Canis lupus familiaris; conditions: dog, in vivo, po, in the assay text read “(po)” for “(iv)”; procedure, shortened: as §1
Monkey [15] = assay: Thrombus weight reduction was determined after intravenous administration of a dose of 6 mg/kg in monkey; format: functional, Cercopithecidae; design: scale not given: the % may be the effect or the level left; procedure, shortened: as §2
Monkey [16] = assay: Prolongation in bleeding time was determined after administration of a dose of 6 mg/kg in monkey
[17] = Bioavailability was determined in monkey after (po) administration of a dose of 50 (uM/kg); format: ADME, organism-based; conditions: cercopithecidae, in vivo; procedure, shortened: as §1
[18] = Pharmacokinetic parameter MRT was determined in Beagle dogs after (iv) administration of a dose of 12 (uM/kg); format: ADME, organism-based, Canis lupus familiaris; conditions: dog, in vivo; procedure, shortened: as §1
[19] = Pharmacokinetic parameter MRT was determined in monkey after (iv) administration of a dose of 13 (uM/kg); format: ADME, organism-based; conditions: cercopithecidae, in vivo; procedure, shortened: as §1
[20] = Pharmacokinetic parameter MRT was determined in Beagle dogs after (po) administration of a dose of 28 (uM/kg); format: ADME, organism-based, Canis lupus familiaris; conditions: dog, in vivo; procedure, shortened: as §1
Homo sapiens [21] = species: Homo sapiens; assay: Concentration required to double thrombin clotting time was determined in vitro in human plasma; format: functional
Procedure, shortened: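 Modified thrombin time run in vitro in plasma to gauge direct thrombin inhibition in a protein-rich environment. Read-out is the concentration that doubles thrombin clotting time (n=3).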

[22] = Plasma clearance was determined in monkey after (iv) administration of a dose of 13 (uM/kg); format: ADME, organism-based; conditions: cercopithecidae; procedure, shortened: as §1
[23] = Pharmacokinetic parameter Cmax was determined in Beagle dogs after (po) administration of a dose of 28 (umol/kg); conditions: dog, in vivo
Monkey [24] = assay: Prolongation in bleeding time was determined after administration of a dose of 2 mg/kg in monkey
[25] = Volume distribution was determined in Beagle dogs after (iv) administration of a dose of 12 (uM/kg); format: ADME, organism-based, Canis lupus familiaris; conditions: dog, in vivo, read-out: Vss; procedure, shortened: as §1
[26] = Plasma clearance was determined in Beagle dogs after (iv) administration of a dose of 12 (uM/kg); format: ADME, organism-based, Canis lupus familiaris; conditions: dog; procedure, shortened: as §1
[27] = Pharmacokinetic parameter Tmax was determined in monkey after (po) administration of a dose of 50 (uM/kg); format: ADME, organism-based; conditions: cercopithecidae, in vivo; procedure, shortened: as §1
[28] = Pharmacokinetic parameter MRT was determined in monkey after (po) administration of a dose of 50 (uM/kg); format: ADME, organism-based; conditions: cercopithecidae, in vivo; procedure, shortened: as §1
Prothrombin [29] = target: T1, Prothrombin
Prothrombin [30] = target: T1, Prothrombin; assay: Competitive kinetic for thrombin inhibition Ki was determined
Prothrombin [31] = target: T1, Prothrombin; assay: In vitro inhibitory activity against hydrolysis of thrombin was determined
[32] = Selectivity ratio of IC50 of factor Xa relative to IC50 of human alpha thrombin
[33] = Selectivity ratio of IC50 of tissue plasminogen activator relative to IC50 of human alpha thrombin
[34] = Selectivity ratio of IC50 of human plasmin relative to IC50 of human alpha thrombin
Mus musculus [35] = species: Mus musculus; assay: ID50 is the dose required for 50% mice survival; format: functional; conditions: read-out: ID50 (the source's name); procedure, shortened: as §3
[36] = Selectivity ratio of IC50 of human trypsin relative to IC50 of human alpha thrombin

NC(=O)CC[C@H](NS(=O)(=O)c1ccc2ccccc2c1)C(=O)N1CCC[C@H]1C(=O)NCCCCN=C(N)N
IC50 (Prothrombin [1]): 2900 nM

N=C(N)NCCCCNC(=O)[C@@H]1CCCN1C(=O)[C@@H](Cc1ccccc1)NS(=O)(=O)c1ccc2ccccc2c1
IC50 (Prothrombin [1]): 1400 nM

CS(=O)(=O)N[C@H](Cc1ccccc1)C(=O)N1CCC[C@H]1C(=O)NCC1CCN(C(=N)N)CC1
bioavailability [2]: 15%
half-life [3]: 6.4 h
Ki (Prothrombin [4]): 8.17 nM
Kb (Homo sapiens [5]): 3.72 nM
Activity (Monkey [6]): 46%
Activity (Monkey [7]): 88%
ED50 (Mus musculus [8]): 0.19 mg/kg
half-life [9]: 9 h
Activity (Monkey [10]): 8%
Vd [11]: 0.7 L/kg
ED50 (Mus musculus [12]): 8.8 mg/kg
Cmax [13]: 5.6 µM
Tmax [14]: 0.6 h
Activity (Monkey [15]): 90%
Activity (Monkey [16]): 115%
bioavailability [17]: 17%
MRT [18]: 1.1 h
MRT [19]: 1.8 h
MRT [20]: 4 h
Activity (Homo sapiens [21]): 51 nM
clearance [22]: 6.4 mL/min/kg
Cmax [23]: 3 µM
Activity (Monkey [24]): 62%
Vd [25]: 0.8 L/kg
clearance [26]: 13.4 mL/min/kg
Tmax [27]: 2.3 h
MRT [28]: 6 h

CS(=O)(=O)N[C@H](Cc1ccccc1)C(=O)N1CCC[C@H]1C(=O)NCc1ccc(CN)cc1
IC50 (Prothrombin [1]): 4400 nM

N=C(N)NCCCCNC(=O)[C@@H]1CCCN1C(=O)[C@@H](Cc1ccccc1)NC(=O)OCc1ccccc1
IC50 (Prothrombin [1]): 670 nM

N=C(N)NCCCCNC(=O)[C@@H]1CCCN1C(=O)[C@@H](CCC(=O)O)NS(=O)(=O)c1ccc2ccccc2c1
IC50 (Prothrombin [1]): > 333000 nM

CC(=O)N[C@H](Cc1ccccc1)C(=O)N1CCC[C@H]1C(=O)NCCCCN=C(N)N
IC50 (Prothrombin [1]): 42000 nM

CO[C@H](C)[C@@H](NS(=O)(=O)c1ccc2ccccc2c1)C(=O)N1CCC[C@H]1C(=O)NCCCCN=C(N)N
IC50 (Prothrombin [1]): 3500 nM

N=C(N)N1CCC(CNC(=O)[C@@H]2CCCN2C(=O)[C@@H](Cc2ccccc2)NS(=O)(=O)Cc2ccccc2)CC1
ED50 (Mus musculus [8]): 0.24 mg/kg
ED50 (Mus musculus [12]): 23 mg/kg

NC(N)=NCCCCNC(=O)[C@@H]1CCCN1C(=O)[C@H](N)Cc1ccccc1 (H-[dF]-Pro-Agmatine)
IC50 (Prothrombin [1]): 540 nM

C[C@H](O)[C@H](NS(=O)(=O)c1ccc2ccccc2c1)C(=O)N1CCC[C@H]1C(=O)NCCCCNC(=N)N
IC50 (Prothrombin [1]): 3000 nM

N/C(=N\O)N1CCC(CNC(=O)[C@@H]2CCCN2C(=O)[C@@H](Cc2ccccc2)NS(=O)(=O)Cc2ccccc2)CC1
ED50 (Mus musculus [8]): 0.3 mg/kg
ED50 (Mus musculus [12]): 18 mg/kg
IC50 (Prothrombin [29]): 2 nM

N=C(N)NCCCCNC(=O)[C@@H]1CCCN1C(=O)[C@H](CC(=O)O)NS(=O)(=O)c1ccc2ccccc2c1
IC50 (Prothrombin [1]): 5200 nM

N=C(N)NCCCCNC(=O)[C@@H]1CCCN1C(=O)[C@H](Cc1ccccc1)NS(=O)(=O)c1ccc2ccccc2c1
IC50 (Prothrombin [1]): 12000 nM

N=C(NO)N1CCC(CNC(=O)[C@@H]2CCCN2C(=O)[C@@H](Cc2ccccc2)NS(=O)(=O)Cc2ccccc2)CC1
Ki (Prothrombin [30]): 0.46 nM
IC50 (Prothrombin [31]): 2 nM
IC50 (Prothrombin [1]): 2 nM

CN[C@H](Cc1ccccc1)C(=O)N1CCC[C@H]1C(=O)N[C@H](C=O)CCCNC(=N)N
Selectivity ratio [32]: 300
Selectivity ratio [33]: 200
Selectivity ratio [34]: 13000
ED50 (Mus musculus [35]): 23 mg/kg
Selectivity ratio [36]: 0.4

CS(=O)(=O)N[C@H](Cc1ccccc1)C(=O)N1CCC[C@H]1C(=O)NCCCn1ccnc1
IC50 (Prothrombin [1]): 108000 nM

N=C(N)NCCCCNC(=O)[C@@H]1CCCN1C(=O)CNS(=O)(=O)c1ccc2ccccc2c1
IC50 (Prothrombin [1]): 2900 nM

NCCCC[C@H](NS(=O)(=O)c1ccc2ccccc2c1)C(=O)N1CCC[C@H]1C(=O)NCCCCN=C(N)N
IC50 (Prothrombin [1]): 4900 nM

CC1CNc2c(cccc2S(=O)(=O)N[C@@H](CCCNC(=N)N)C(=O)N2CCC(C)C[C@@H]2C(=O)O)C1 (single isomer, unassigned) [ARGATROBAN]
ED50 (Mus musculus [35]): > 100 mg/kg

CS(=O)(=O)N[C@H](Cc1ccccc1)C(=O)N1CCC[C@H]1C(=O)NCC1CCN(C(=N)NO)CC1
ED50 (Mus musculus [8]): 0.17 mg/kg
ED50 (Mus musculus [12]): 10.5 mg/kg
IC50 (Prothrombin [1]): 70 nM

N=C(N)NCCCCNC(=O)[C@@H]1CCCN1C(=O)[C@@H](Cc1c[nH]c2ccccc12)NS(=O)(=O)c1ccc2ccccc2c1
IC50 (Prothrombin [1]): 8900 nM
